Published values gathered from unrelated publications.
NMUR1: Neuromedin-U receptor 1 (NMUR1, Homo sapiens, UniProt Q9HB89)

c1cncc(-c2cccc(Nc3nccc(NC4CCCCC4)n3)c2)c1 — Kd (Tyrosine-protein kinase JAK2, JH1 (JAK2, Homo sapiens, UniProt O60674); binding; competition with immobilised ligand): 260 nM
COc1ccc(-c2nsc(NC(=O)[C@@H]3C[C@H]3C)c2C)cc1 — EC50 (Metabotropic glutamate receptor 2 (GRM2, Homo sapiens, UniProt Q14416); calcium signal; agonist): > 25000 nM
CCOc1cc(-c2nncn2C)ccc1Nc1ncc2cc(C)nc(NCC(C)(C)C)c2n1 — Kd (Mitogen-activated protein kinase 9 (MAPK9, Homo sapiens, UniProt P45984); binding; competition with immobilised ligand): 74 nM
Cc1ncsc1-c1ccc([C@H](C)NC(=O)[C@@H]2C[C@@H](O)CN2C(=O)[C@@H](NC(=O)CCCCCC(=O)N2CCC3(CC2)CCN(c2cncc(Nc4ncc(Cl)c(-c5cccc(-c6ccccc6)c5)n4)c2)C3=O)C(C)(C)C)cc1 — DC50 (Phosphatidylinositol 5-phosphate 4-kinase type-2 gamma (PIP4K2C, Homo sapiens, UniProt Q8TBX8); protein level; degrader; western blot): 24 nM
Cc1cnc(-c2ccc(-c3ccc(NC(=O)Nc4c(F)cc(F)cc4F)cc3F)c3c2C(=O)NC3)[nH]1 — Kd (Proto-oncogene tyrosine-protein kinase receptor Ret (RET, Homo sapiens, UniProt P07949); binding; competition with immobilised ligand): 9.4 nM
Cc1cc2nc3c(=O)[nH]c(=O)nc-3n(C[C@H](O)[C@H](O)[C@H](O)COP(=O)(O)OP(=O)(O)OC[C@H]3O[C@@H](n4cnc5c(N)ncnc54)[C@H](O)[C@@H]3O)c2cc1C — Kd (RNA-binding protein Musashi homolog 2 (MSI2, Homo sapiens, UniProt Q96DH6); binding; lysate): 59 nM
CC(C)C[C@H](NC(=O)[C@H](Cc1ccccc1)NC(=O)[C@H](Cc1ccc(O)cc1)NC(=O)CNC(=O)[C@H](CCCNC(=N)N)NC(=O)[C@H](CO)NC(=O)[C@H](CCC(N)=O)NC(=O)[C@H](CO)NC(=O)[C@H](C)NC(=O)[C@H](Cc1ccccc1)NC(=O)[C@@H]1CCCN1C(=O)[C@H](CO)NC(=O)[C@H](CCC(N)=O)NC(=O)[C@H](Cc1ccccc1)NC(=O)[C@H](CCC(=O)O)NC(=O)[C@H](CCC(=O)O)NC(=O)[C@H](CC(=O)O)NC(=O)[C@@H](NC(=O)[C@H](CCCNC(=N)N)NC(=O)[C@@H](N)Cc1ccccc1)C(C)C)C(=O)N[C@@H](Cc1ccccc1)C(=O)N[C@@H](CCCNC(=N)N)C(=O)N1CCC[C@H]1C(=O)N[C@@H](CCCNC(=N)N)C(=O)N[C@@H](CC(N)=O)C(N)=O — EC50 (NMUR1; inositol phosphate; agonist; TR-FRET): 0.12 nM
COc1ccc2c(Oc3ccc4c(C(=O)Nc5ccccc5N)cccc4c3)ccnc2c1 — IC50 (Tyrosine-protein kinase JAK2 (JAK2, Homo sapiens, UniProt O60674); enzyme activity; inhibitor): > 500 nM
CC(C)C[C@H](NC(=O)[C@H](Cc1ccccc1)NC(=O)[C@@H](N)Cc1ccc(O)cc1)C(=O)N[C@@H](Cc1ccccc1)C(=O)N[C@@H](CCCNC(=N)N)C(=O)N1CCC[C@H]1C(=O)N[C@@H](CCCNC(=N)N)C(=O)N[C@@H](CC(N)=O)C(N)=O — EC50 (NMUR1; β-arrestin recruitment; agonist): 1.7 nM
CN1CC(Oc2cnc(C#N)cc2-c2ccn3nc(NC(=O)C4CC4)cc3c2)C1 — Ki (Tyrosine-protein kinase Lck (LCK, Homo sapiens, UniProt P06239); enzyme activity; inhibitor): 220 nM
CC(C)(C)CC(C)(C)c1ccc(O)cc1 — EC50 (Estrogen receptor beta (ESR2, Homo sapiens, UniProt Q92731); reporter gene; agonist; luciferase): 197 nM
O=C(/C=C/c1ccc(O)c2c1[C@H](C(=O)O[C@H](Cc1ccc(O)c(O)c1)C(=O)O)[C@@H](c1ccc(O)c(O)c1)O2)O[C@H](Cc1ccc(O)c(O)c1)C(=O)O — Kd (Platelet glycoprotein 4 (CD36, Homo sapiens, UniProt P16671); binding; SPR): 3740 nM
